Converted amounts (≈) assume the structure as drawn.
Key:
[1] = Aqueous solubility of the compound at pH 7.4 by HPLC-MS/MS analysis; format: physicochemical; conditions: buffer
[2] = Clearance in Sprague-Dawley rat at 5 mg/kg, iv and 20 mg/kg, po by LC-MS/MS analysis; format: ADME, organism-based; conditions: in vivo
Method in brief: (§1)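 Rats were dosed i.v. at 5 mpk and orally at 20 mpk. Clearance and oral bioavailability were calculated from mean plasma concentrations of 2 rats.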

[3] = Oral bioavailability in Sprague-Dawley rat at 20 mg/kg by LC-MS/MS analysis; format: ADME, organism-based; conditions: in vivo; method in brief: as §1
[4] = Clearance in mouse liver microsomes at 10 uM after 60 mins by HPLC-MS/MS analysis; format: ADME
[5] = biological target: GABA-A receptor; agonist GABA site; assay: Positive allosteric modulation of recombinant alpha1beta2gamma2 GABAA receptor (unknown origin) expressed in LTK cells assessed as potentiation of GABA-induced channel current treated for 30 s prior to GABA stimulation for 2s by Q-patch assay; format: cell-based, Homo sapiens
[6] = biological target: GABA-A receptor; agonist GABA site; assay: Positive allosteric modulation of recombinant alpha4beta3delta GABAA receptor (unknown origin) expressed in CHO cells assessed as potentiation of GABA-induced channel current treated for 30 s prior to GABA stimulation for 2s by manual patch assay; format: cell-based, Homo sapiens
[7] = Ratio of drug level in brain to plasma in Sprague-Dawley rat at 5 mg/kg, iv after 30 mins by LC-MS/MS analysis; format: ADME, organism-based; parameters: dose 5 mg/kg, route intravenous; conditions: read-out: BPR
Method in brief: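 Brain and plasma were sampled at a single point 30 min after the i.v. 5 mpk dose. The ratio was calculated from mean concentrations of 2 rats.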

[8] = Lipophilicity, log D of the compound at 20 uM at pH 7.4 by HPLC-MS/MS analysis; format: physicochemical; conditions: buffer
[9] = Clearance in rat liver microsomes at 10 uM after 60 mins by HPLC-MS/MS analysis; format: ADME
[10] = biological target: GABA-A receptor; anion channel; assay: Displacement of [3H]TBPS from GABAA receptor in Sprague-Dawley rat brain cortical membrane after 90 mins by liquid scintillation spectrometry
[11] = Clearance in human liver microsomes at 10 uM after 60 mins by HPLC-MS/MS analysis; format: ADME
[12] = Retention time of the compound by LC-MS analysis; format: physicochemical
Method in brief: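 Eluents were water and acetonitrile, each with TFA, run as a 5 to 95% acetonitrile gradient over 1.5 min at 1.5 mL/min. Capillary voltage was 3.5 kV and fragmentor voltage 50 V.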

[13] = biological target: GABA-A receptor; alpha-1/beta-2/gamma-2 (Homo sapiens) (UniProt P14867+P47870+P18507); assay: Selectivity ratio of EC50 for recombinant alpha1beta2gamma2 GABAA receptor (unknown origin) expressed in LTK cells to EC50 for recombinant alpha4beta3delta GABAA receptor (unknown origin) expressed in CHO cells; format: cell-based

Structure (SMILES)	solubility [1]	clearance [2]	bioavailability [3]	CLhep predicted at 10 µM [4]	EC50 [5]	EC50 [6]	Kp at 0.5 h [7]	logD at 20 µM [8]	CLhep predicted at 10 µM [9]	IC50 [10]	CLhep predicted at 10 µM [11]	Retention_time [12]	Ratio EC50 [13]
C[C@@]1(O)CC[C@H]2[C@H](CC[C@@H]3[C@@H]2CC[C@]2(C)[C@@H](C(=O)Cn4ncnn4)CC[C@@H]32)C1	2.5 µM (≈ 0.966 µg/mL)	18.3 mL/min/kg	41%	67.5 mL/min/kg	1150 nM	345 nM	2.3	4.5	39.3 mL/min/kg	6 nM	5.5 mL/min/kg	0.87 min	–
C[C@@]1(O)CC[C@H]2[C@H](CC[C@@H]3[C@@H]2CC[C@]2(C)[C@@H](C(=O)Cn4cc5ccncc5n4)CC[C@@H]32)C1	1.2 µM (≈ 0.523 µg/mL)	58.3 mL/min/kg	40%	33.8 mL/min/kg	> 3000 nM	178 nM	2.1	4.7	55.7 mL/min/kg	16 nM	4.5 mL/min/kg	0.75 min	> 17
C[C@@]1(O)CC[C@H]2[C@H](CC[C@@H]3[C@@H]2CC[C@]2(C)[C@@H](C(=O)Cn4cc5ncccc5n4)CC[C@@H]32)C1	12.4 µM (≈ 5.4 µg/mL)	73.3 mL/min/kg	1.5%	60 mL/min/kg	> 3000 nM	343 nM	1.3	4.7	55.7 mL/min/kg	6 nM	4.5 mL/min/kg	0.81 min	> 8
C[C@@]1(O)CC[C@H]2[C@@H](CC[C@@H]3[C@@H]2CC[C@]2(C)[C@@H](C(=O)Cn4ncnn4)CC[C@@H]32)C1	0.9 µM (≈ 0.348 µg/mL)	8.33 mL/min/kg	67%	33.8 mL/min/kg	945 nM	292 nM	2	4.5	14.3 mL/min/kg	31 nM	1.67 mL/min/kg	0.88 min	–
C[C@@]1(O)CC[C@H]2[C@H](CC[C@@H]3[C@@H]2CC[C@]2(C)[C@@H](C(=O)Cn4nccn4)CC[C@@H]32)C1	7.3 µM (≈ 2.81 µg/mL)	38.3 mL/min/kg	27%	67.5 mL/min/kg	125 nM	240 nM	1.8	4.6	45 mL/min/kg	11 nM	3.17 mL/min/kg	0.87 min	–
